Experimental data as given in ChEMBL document CHEMBL1125418, “Antimycobacterial activity of a series of pyrazinoic acid esters” (1992).
Converted amounts (≈) assume the structure as drawn.

Columns and labels:
[1] = test system: Mycobacterium tuberculosis; test: In vitro activity against Mycobacterium. tuberculosis (strain type-BUR)at pH 6.6; assay type: functional
Method in brief: (§1)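 Twofold serial dilutions (200–3.12 µg/mL) in 7H10 agar with 10% OADC enrichment at pH 6.6, in compartmented plates. Plates were stored at 4 °C and used within 24–48 h. A no-drug compartment served as control for each isolate. Plates were incubated for 4 weeks at 37 °C. MIC was the lowest concentration giving 99% (2 log) growth inhibition.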

[2] = test system: Mycobacterium tuberculosis; test: In vitro activity against Mycobacterium. tuberculosis (strain type-ATCC 35828)at pH 6.6; assay type: functional; method in brief: as §1
Mycobacterium kansasii [3] = test: In vitro activity against Mycobacterium. kansasii (strain type-SWK).at pH 6.6; assay type: functional
Method in brief: (§2)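 MIC for pyrazinamide-resistant isolate SWK by agar dilution in Middlebrook 7H10 with 10% OADC at pH 6.6. Serial 2-fold dilutions run 200–3.12 µg/mL in compartmented plates prepared 24–48 h in advance and stored at 4 °C. A drug-free control is included. Plates were held at 37 °C for 4 weeks. The endpoint is 99% (2 log) inhibition of growth.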

[4] = test system: Mycobacterium tuberculosis; test: In vitro activity against Mycobacterium. tuberculosis (strain type-BUR)at pH 5.8; assay type: functional; details: Mycobacterium tuberculosis; read-out: MIC
[5] = test system: Mycobacterium tuberculosis; test: In vitro activity against Mycobacterium. tuberculosis (strain type-ATCC 35828)at pH 5.8; assay type: functional
Method in brief: (§3)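 Middlebrook 7H10 agar plus 10% OADC at pH 5.8 in compartmented plates, with serial twofold dilutions from 200 to 3.12 µg/mL. Plates were prepared 24–48 h before use and stored at 4 °C. A drug-free compartment was included per isolate. Incubation was 37 °C for 4 weeks. MIC was the lowest level producing 99% (2 log) inhibition of growth.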

[6] = test system: Mycobacterium tuberculosis; test: In vitro activity against Mycobacterium strain ATCC 35828 (Mycobacterium tuberculosis); assay type: functional
Method in brief: (§4)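 Agar dilution in compartmented plates of Middlebrook 7H10 agar with 10% OADC, adjusted to pH 5.8 or pH 6.6. Twofold compound dilutions spanned 200–3.12 µg/mL. Plates were made 24–48 h ahead and held at 4 °C. MIC (µg/mL) was the lowest concentration giving 99% (2 log) growth inhibition.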

[7] = test system: Mycobacterium tuberculosis; test: In vitro inhibitory activity against Mycobacterium strain BUR (Mycobacterium tuberculosis)
[8] = test system: Mycobacterium tuberculosis; test: (§5) In vitro inhibitory activity against Mycobacterium tuberculosis (strain type-BUR) at pH 5.8
[9] = test system: Mycobacterium tuberculosis; test: In vitro activity against Mycobacterium strains on DOL (Mycobacterium tuberculosis)
[10] = test system: Mycobacterium tuberculosis; test: In vitro inhibitory activity against Mycobacterium tuberculosis (strain type-ATCC 35828) at pH 5.8; assay type: functional; method in brief: as §3
[11] = test system: Mycobacterium tuberculosis; test: In vitro inhibitory activity against Mycobacterium tuberculosis (strain type-ATCC 35828)at pH 6.6; assay type: functional; method in brief: as §1
[12] = test system: Mycobacterium tuberculosis; test: In vitro inhibitory activity against Mycobacterium strain DUB (Mycobacterium tuberculosis)
[13] = test system: Mycobacterium tuberculosis; test: In vitro inhibitory activity against Mycobacterium strain GLA (Mycobacterium tuberculosis); assay type: functional; method in brief: as §4
Mycobacterium kansasii [14] = test: In vitro activity inhibitory against Mycobacterium. kansasii (strain type-SWK) at pH 5.8; assay type: functional
Method in brief: (§6)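 Pyrazinamide-resistant isolate SWK tested on Middlebrook 7H10 agar plus 10% OADC adjusted to pH 5.8. Compartmented plates hold 2-fold dilutions from 200 to 3.12 µg/mL, prepared 24–48 h before use and kept at 4 °C, with a drug-free compartment. Incubation was 37 °C for 4 weeks. MIC is the lowest level causing 99% (2 log) growth inhibition.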

Mycobacterium kansasii [15] = test: In vitro inhibitory activity inhibitory against Mycobacterium. kansasii (strain type-SWK) at pH 6.6; assay type: functional; method in brief: as §2
Mycobacterium kansasii [16] = test: In vitro activity against Mycobacterium strain SWK (Mycobacterium kansasii); assay type: functional
Method in brief: (§7)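 Agar dilution MIC against pyrazinamide-resistant clinical isolates on Middlebrook 7H10 agar with 10% OADC at pH 5.8 or pH 6.6. Serial 2-fold dilutions span 200–3.12 µg/mL in compartmented plates made 24–48 h ahead and stored at 4 °C. Each isolate has a drug-free control. Plates were incubated at 37 °C for 4 weeks. MIC is the lowest concentration giving 99% (2 log) growth inhibition.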

[17] = test system: Mycobacterium tuberculosis; test: In vitro inhibitory activity against Mycobacterium tuberculosis (strain type-H37Rv) at pH 6.6; assay type: functional
[18] = test system: Mycobacterium tuberculosis; test: In vitro inhibitory activity against Mycobacterium tuberculosis (strain type-BUR) at pH 6.6; assay type: functional; method in brief: as §1
[19] = test system: Mycobacterium tuberculosis; test: In vitro inhibitory activity against Mycobacterium tuberculosis (strain type-H37Rv) at pH 5.8; assay type: functional; method in brief: as §3
[20] = test system: Mycobacterium tuberculosis; test: In vitro inhibitory activity against Mycobacterium strain LEL (Mycobacterium tuberculosis); assay type: functional; method in brief: as §4
[21] = test system: Mycobacterium tuberculosis; test: In vitro inhibitory activity against Mycobacterium strain MCQ (Mycobacterium tuberculosis)
[22] = test system: Mycobacterium tuberculosis; test: In vitro activity against Mycobacterium strains on SMA (Mycobacterium tuberculosis)
[23] = test system: Mycobacterium tuberculosis; test: In vitro inhibitory activity against Mycobacterium strain WOO (Mycobacterium tuberculosis)
[24] = test system: Mycobacterium tuberculosis; test: In vitro activity against Mycobacterium strain DOU (Mycobacterium tuberculosis)
[25] = test system: Mycobacterium tuberculosis; test: In vitro inhibitory activity against Mycobacterium strain ING (Mycobacterium tuberculosis); assay type: functional; method in brief: as §4
Mycobacterium kansasii [26] = test: In vitro activity against Mycobacterium strain SCH (Mycobacterium kansasii); assay type: functional; method in brief: as §7
[27] = test system: Mycobacterium tuberculosis; test: In vitro inhibitory activity against Mycobacterium strains on BAK (Mycobacterium tuberculosis)
[28] = test system: Mycobacterium tuberculosis; test: as §5; assay type: functional; method in brief: as §3
[29] = test system: Mycobacterium tuberculosis; test: In vitro inhibitory activity against Mycobacterium tuberculosis (strain type-ATCC 35828) at pH 6.6; assay type: functional; method in brief: as §1
Mycobacterium kansasii [30] = test: In vitro inhibitory activity against Mycobacterium kansasii (strain type-SWK) at pH 6.6; assay type: functional; method in brief: as §2
Mycobacterium kansasii [31] = test: In vitro inhibitory activity against Mycobacterium kansasii (strain type-SWK) at pH 5.8; assay type: functional; method in brief: as §6

O=C(OCCBr)c1cnccn1
MIC [1]: > 200 µg/mL | MIC [2]: > 200 µg/mL | MIC (Mycobacterium kansasii [3]): > 200 µg/mL

O=C(OC(C(F)(F)F)C(F)(F)F)c1cnccn1
MIC [4]: 100 µg/mL (≈ 365 µM) | MIC [5]: 200 µg/mL (≈ 730 µM)

NC(=O)c1cnccn1 [PYRAZINAMIDE]
MIC [6]: > 200 µg/mL | MIC [7]: 25 µg/mL (≈ 203 µM) | MIC [8]: 25 µg/mL (≈ 203 µM) | MIC [9]: 25 µg/mL (≈ 203 µM) | MIC [10]: > 200 µg/mL | MIC [11]: > 200 µg/mL | MIC [12]: 50 µg/mL (≈ 406 µM) | MIC [13]: 12.5 µg/mL (≈ 102 µM) | MIC (Mycobacterium kansasii [14]): > 200 µg/mL | MIC (Mycobacterium kansasii [15]): > 200 µg/mL | MIC (Mycobacterium kansasii [16]): > 200 µg/mL | MIC [17]: >200 µg/mL | MIC [18]: 200 µg/mL (≈ 1620 µM) | MIC [19]: 12.5 µg/mL (≈ 102 µM) | MIC [20]: > 200 µg/mL | MIC [21]: 25 µg/mL (≈ 203 µM) | MIC [22]: 50 µg/mL (≈ 406 µM) | MIC [23]: 50 µg/mL (≈ 406 µM) | MIC [24]: 25 µg/mL (≈ 203 µM) | MIC [25]: 12.5 µg/mL (≈ 102 µM) | MIC (Mycobacterium kansasii [26]): > 200 µg/mL | MIC [27]: 50 µg/mL (≈ 406 µM)

O=C(O)c1cnccn1 [PYRAZINOIC ACID]
MIC [28]: 50 µg/mL (≈ 403 µM) | MIC [29]: > 200 µg/mL | MIC [10]: 100 µg/mL (≈ 806 µM) | MIC (Mycobacterium kansasii [30]): > 200 µg/mL | MIC ([17]; Mycobacterium tuberculosis, read-out: MIC): 200 µg/mL (≈ 1610 µM) | MIC [18]: > 200 µg/mL | MIC [19]: 50 µg/mL (≈ 403 µM) | MIC (Mycobacterium kansasii [31]): > 200 µg/mL
